ChEMBL document CHEMBL4000247, “Carbonic anhydrases activation with 3-amino-1H-1,2,4-triazole-1-carboxamides: Discovery of subnanomolar isoform II activators” (Bioorg Med Chem, 2017)

Legend:
[1] = target: Carbonic anhydrase 2 (Homo sapiens) (UniProt P00918); assay: Activation of recombinant human carbonic anhydrase 2 incubated for 15 mins prior to testing by stopped flow CO2 hydrase assay
Outline: (§1)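 CO2 hydration followed 5–10 s in stopped-flow instrument; phenol red 0.2 mM read at 557 nm; 10 mM HEPES pH 7.4, 0.1 M NaClO4 for ionic strength; saturated CO2 solutions in water at 25°C as substrate. Activator stocks 10 mM in assay buffer, diluted down to 0.01 nM; enzyme and activator preincubated 15 min at room temperature. Activation constant from competitive steady-state equation.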

[2] = target: Carbonic anhydrase 1 (Homo sapiens) (UniProt P00915); assay: Activation of recombinant human carbonic anhydrase 1 incubated for 15 mins prior to testing by stopped flow CO2 hydrase assay; outline: as §1
Carbonic anhydrase 1 (Homo sapiens), sequence (P00915 2-261 limits assumed): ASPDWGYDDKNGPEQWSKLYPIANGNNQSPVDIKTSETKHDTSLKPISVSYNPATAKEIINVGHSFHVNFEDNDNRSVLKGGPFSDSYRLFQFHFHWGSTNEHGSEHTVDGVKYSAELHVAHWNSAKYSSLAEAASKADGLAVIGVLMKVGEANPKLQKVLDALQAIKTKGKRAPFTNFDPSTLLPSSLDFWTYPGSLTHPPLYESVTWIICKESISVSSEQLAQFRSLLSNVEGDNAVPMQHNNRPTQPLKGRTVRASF

Row | KA [1] [nM] | KA [2] [nM] | Structure (SMILES)
1 | 0.05 | 0.94 | Nc1ncn(C(=O)Nc2ccc(Cc3ccc(NC(=O)n4cnc(N)n4)cc3)cc2)n1
2 | 65 | 11.1 | Nc1ncn(C(=O)NCCCCCCCCNC(=O)n2cnc(N)n2)n1
3 | 826 | 4.2 | Cc1ccc(NC(=O)n2cnc(N)n2)cc1NC(=O)n1cnc(N)n1
4 | 345 | 123 | CCCCCCNC(=O)n1cnc(N)n1
5 | 1570 | 993 | CC1(C)CC(NC(=O)n2cnc(N)n2)CC(C)(CNC(=O)n2cnc(N)n2)C1 (stereo not drawn)
6 | 0.12 | 65 | Nc1ncn(C(=O)Nc2ccc(NC(=O)n3cnc(N)n3)cc2)n1

More lines, now with the values behind:

Row | Structure (SMILES) | KA [1] [nM] | KA [2] [nM]
7 | Nc1ncn(C(=O)Nc2ccc(-c3ccc(NC(=O)n4cnc(N)n4)cc3)cc2)n1 | 14.1 | 0.81
8 | Nc1ncn(C(=O)NCCCCCCCCCCCCNC(=O)n2cnc(N)n2)n1 | 79 | 982
9 | CCCCCCCCCCCCCCCCCCNC(=O)n1cnc(N)n1 | 1680 | 987
10 | CCCCNC(=O)n1cnc(N)n1 | 1.7 | 6.1
11 | Nc1ncn(C(=O)NCCCCCCNC(=O)n2cnc(N)n2)n1 | 14.6 | 42
12 | O=C(O)c1ncn(C(=O)NCCCCCCNC(=O)n2cnc(C(=O)O)n2)n1 | 6700 | 13.7
13 | COc1cc(-c2ccc(NC(=O)n3cnc(N)n3)c(OC)c2)ccc1NC(=O)n1cnc(N)n1 | 1680 | 637
14 | Nc1ncn(C(=O)NCCCCNC(=O)n2cnc(N)n2)n1 | 91 | 74
